These results are taken from PMC7888481 (Journal of natural products, 2020).

Entries after “also recorded” stand apart in the source; their conditions may differ.

Data set [1] deals with Human FAAH. The conditions noted are these: read-out: Human FAAH IC50; literature values ref 27; cited from earlier work.
The test system of data set [2] is CB1 receptor. The conditions noted are these: cited from earlier work.
For data set [3], the system named is LPS-induced inflammatory pain. As to the kind of experiment: LPS-induced inflammatory pain model. The format is in vivo. The conditions noted are these: rat, 100 mg/kg oral, LPS intraplantar, 6-h time-course, n=4/group.
Data set [4] can be described thus: Pharmacokinetics after oral administration in rats. The conditions noted are these: rat, 100 mg/kg oral. The format is in vivo. An outline of the steps: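 Male Sprague-Dawley rats, 8 weeks old, 250–300 g, n=4/group. Test compound given once at 100 mg/kg in 100% NEOBEE 1053 by oral gavage. Each sample added to 100 μL water with 0.1% EDTA, vortexed, stored at −80 °C, then processed and quantified by a previously reported method.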

For data set [5], the target named is T1, recombinant human sEH (Homo sapiens, UniProt P34913).
T1 sequence (P34913 1-555): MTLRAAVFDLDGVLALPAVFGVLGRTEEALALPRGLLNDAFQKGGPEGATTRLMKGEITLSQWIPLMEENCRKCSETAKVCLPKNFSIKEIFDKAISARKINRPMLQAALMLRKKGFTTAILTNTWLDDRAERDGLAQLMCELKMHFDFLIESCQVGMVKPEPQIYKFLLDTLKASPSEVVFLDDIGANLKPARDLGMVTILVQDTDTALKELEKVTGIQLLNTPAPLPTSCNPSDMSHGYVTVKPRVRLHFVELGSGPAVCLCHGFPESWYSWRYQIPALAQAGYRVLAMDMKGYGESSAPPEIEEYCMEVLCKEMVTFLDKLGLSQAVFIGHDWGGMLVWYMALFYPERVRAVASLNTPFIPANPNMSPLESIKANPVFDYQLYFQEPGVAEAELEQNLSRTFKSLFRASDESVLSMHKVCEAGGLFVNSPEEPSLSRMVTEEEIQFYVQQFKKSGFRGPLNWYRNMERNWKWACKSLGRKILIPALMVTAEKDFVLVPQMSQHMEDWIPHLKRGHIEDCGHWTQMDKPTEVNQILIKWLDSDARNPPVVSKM
Put plainly: sEH inhibition assay. The format is biochemical. An outline of the steps:
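Fluorescence assay on recombinant human sEH, test compound in serial dilution. Substrate MNPC at 5 μM final is hydrolysed to fluorescent 6-methoxynaphthaldehyde, read at λex 330 nm and λem 465 nm. IC50 determined in triplicate and the mean reported. Reference inhibitor t-TUCB run in parallel to validate the assay.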

Broadly, the IC50 is the concentration that inhibits the measured activity by half. Regarding `CCCCCCCCCCCCCCCC(=O)NCc1ccccc1` [Compound 1, N-benzylpalmitamide], the IC50 in data set [1] is more than 100 µM.

On to `CCCCCCCCCCCCCCCCCC(=O)NCc1ccccc1` [Compound 2, N-Benzyloctadecanamide], for which the IC50 in data set [1] is more than 100 µM.

In the case of `CCCCCCCC/C=C\CCCCCCCC(=O)NCc1ccccc1` [Compound 3, N-Benzyloctadec-9Z-enamide], the IC50 in data set [1] is 16.7 µM.

On to `CCCCC/C=C\C/C=C\CCCCCCCC(=O)NCc1ccccc1` [Compound 4, N-Benzyloctadeca-9Z,12Z-dienamide], for which the “binding to the CB1 receptor” value in data set [2] is given as “selectively bind”. Also, in data set [3] (100 mg/kg), the “paw withdrawal thresholds (pain relief) relative to vehicle control” value is “significantly increased; also recorded: efficacious”. For the same molecule, the IC50 in data set [1] was 10.8 µM. Also, the “time at which concentration peaked in the blood” value in data set [4] is not above 3 h.

As for `CC/C=C\C/C=C\C/C=C\CCCCCCCC(=O)NCc1ccccc1` [Compound 5, N-Benzyloctadeca-9Z,12Z,15Z-trienamide], the “paw withdrawal thresholds (pain relief) relative to vehicle control” value in data set [3] is “not significant”. The IC50 in data set [1] is 41.8 µM.

For `CCCCCCCC/C=C\CCCCCCCC(=O)NCc1cccc(OC)c1` [Compound 10, N-(3-Methoxybenzyl)octadec-9Z-enamide], in data set [1], the IC50 was 11 µM.

`CCCCC/C=C\C/C=C\CCCCCCCC(=O)NCc1cccc(OC)c1` [Compound 11, N-(3-Methoxybenzyl)octadeca-9Z,12Z-dienamide]: the IC50 in data set [1] was 10.3 µM.

In the case of `CC/C=C\C/C=C\C/C=C\CCCCCCCC(=O)NCc1cccc(OC)c1` [Compound 12, N-(3-Methoxybenzyl)octadeca-9Z,12Z,15Z-trienamide], the IC50 in data set [1] is 13.7 µM.

On to `CCCCC/C=C\C/C=C\CCCCCCCC(=O)NCCc1ccccc1` [Compound 18, N-Phenethyloctadeca-9Z,12Z-dienamide], for which the IC50 in data set [5] was found to be 0.028 µM.
